Measurements of several laboratories.
Compare with care: the assays were run in different laboratories.
AKR1C2: Aldo-keto reductase family 1 member C2 (AKR1C2, Homo sapiens, UniProt P52895)
Neuronal acetylcholine receptor; alpha3/beta2: Neuronal acetylcholine receptor; alpha3/beta2 (Rattus norvegicus, UniProt P04757+P12390)

CC[C@H](C)[C@H](NC(C)=O)C(=O)N[C@@H](CCC(=O)O)C(=O)N[C@H](C(=O)N[C@H](C=O)CC(=O)O)[C@@H](C)O  IC50 (Caspase-4 (Casp4, Mus musculus, UniProt P70343); enzyme activity, inhibitor): 0.162 µM
COC(=O)c1cc(N(C)C(=O)c2ccn3ncc(-c4ccc(C(=O)O)cc4)c3c2)ccc1Cl  IC50 (Vascular endothelial growth factor receptor 1 (FLT1, Homo sapiens, UniProt P17948); enzyme activity, inhibitor): > 30 µM
O=C(O)C(F)(OC(F)(F)C(F)(F)C(F)(F)F)C(F)(F)F (centres unmarked)  IC50 (AKR1C2; enzyme activity, inhibitor, fluorescence): 13.8 µM
CNC(=O)c1ccc(-c2cnn3ccc(C(=O)N(C)c4ccc(Cl)c(C(=O)OC)c4)cc23)cc1  IC50 (Serine/threonine-protein kinase Nek11 (NEK11, Homo sapiens, UniProt Q8NG66); enzyme activity, inhibitor): > 30 µM
COc1ccc2[nH]c3c(c2c1)CCN(C)CC3  IC50 (Neuronal acetylcholine receptor; alpha3/beta2; ion current, antagonist, two-electrode voltage clamp; oocytes): 28.3 µM
O=C(NC[C@H]1C[C@@H]2CCN1C[C@@H]2CN1C[C@@H]2C[C@H](C1)c1cccc(=O)n1C2)c1ccc2c(c1)OCO2  IC50 (Atypical kinase COQ8A, mitochondrial (COQ8A, Homo sapiens, UniProt Q8NI60); ligand displacement, TR-FRET): 13.7 µM
O=C(O)C(F)F  IC50 (AKR1C2; enzyme activity, inhibitor, fluorescence): > 50 µM
COc1ccc2c3c([nH]c2c1)CCN(C)CC3  IC50 (Neuronal acetylcholine receptor; alpha3/beta2; ion current, antagonist, two-electrode voltage clamp; oocytes): 27.6 µM
